# Measurements as given in ChEMBL document CHEMBL2390920, “8-Benzamidochromen-4-one-2-carboxylic acids: potent and selective agonists for the orphan G protein-coupled receptor GPR35” (J Med Chem, 2013).
# Experiments:
# [1] = molecular target: G protein-coupled receptor GPR35 (Rattus norvegicus, UniProt Q33BM1); assay: Agonist activity at rat GPR35 expressed in CHO cells assessed as induction of beta-arrestin recruitment after 90 mins by beta-galactosidase reporter gene assay; format: cell-based
# How it was run: (§1)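 Rat GPR35 expressed by transfecting a parental CHO β-arrestin-EA line; cells seeded at 20000/well the day before. Compounds (final DMSO ≤1%) were incubated 90 min, followed by detection reagent and a luminescence read after 60 min.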
# [2] = molecular target: T1, G-protein coupled receptor 55 (Homo sapiens, UniProt Q9Y2T6); assay: Agonist activity at human GPR55 expressed in CHO cells assessed as induction of beta-arrestin recruitment at 10 uM after 90 mins by beta-galactosidase reporter gene assay relative to lysophosphotidylinositol; format: functional, cell-based
# How it was run: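 Human GPR55 PathHunter CHO cells, 20000 cells/well seeded the day before, received test compound at 10 µM (final DMSO ≤1%) for 90 min. Detection reagent was then added and luminescence read after 60 min. Signal was normalized to that of 1 µM LPI.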
# [3] = molecular target: G-protein coupled receptor 35 (Mus musculus) (UniProt Q9ES90); assay: Agonist activity at mouse GPR35 expressed in CHO cells assessed as induction of beta-arrestin recruitment at 10 uM after 90 mins by beta-galactosidase reporter gene assay; format: cell-based
# How it was run: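 Mouse GPR35 introduced by transfection into a CHO β-arrestin-EA line; 20000 cells/well plated the day prior. After 90 min of compound exposure (final DMSO ≤1%), detection reagent was added and luminescence read after 60 min.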
# [4] = molecular target: G protein-coupled receptor GPR35 (Rattus norvegicus) (UniProt Q33BM1); assay: Agonist activity at rat GPR35 expressed in CHO cells assessed as induction of beta-arrestin recruitment at 10 uM after 90 mins by beta-galactosidase reporter gene assay relative to zaprinast; format: cell-based; how it was run: as §1
# [5] = molecular target: T1, G-protein coupled receptor 55; assay: Antagonist activity at human GPR55 expressed in CHO cells assessed as inhibition of lysophosphotidylinositol-induced beta-arrestin recruitment at 10 uM preincubated for 30 mins followed by lysophosphotidylinositol induction by beta-galactosidase reporter gene assay relative to control; format: functional, cell-based
# How it was run: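 Human GPR55 PathHunter CHO cells were preincubated 30 min with compound, then stimulated with LPI (final 1 µM). After 90 min, detection reagent was added and luminescence read 60 min later. Screening was at 10 µM; full concentration-inhibition curves were run for selected compounds to give IC50.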
# [6] = molecular target: T2, G-protein coupled receptor 35 (Homo sapiens, UniProt Q9HC97); assay: Agonist activity at human GPR35 expressed in CHO cells assessed as induction of beta-arrestin recruitment after 90 mins by beta-galactosidase reporter gene assay; format: cell-based
# How it was run: (§2)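 PathHunter enzyme-fragment complementation in CHO cells stably expressing β-arrestin-EA and tagged human GPR35, seeded at 20000 cells/well the day before. DMSO dilutions were further diluted 1:10 (final DMSO ≤1%). Cells were incubated 90 min, then detection reagent was added and luminescence read after 60 min.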
# [7] = molecular target: T2, G-protein coupled receptor 35; assay: Agonist activity at human GPR35 expressed in CHO cells assessed as induction of beta-arrestin recruitment at 10 uM after 90 mins by beta-galactosidase reporter gene assay relative to zaprinast; format: cell-based; how it was run: as §2
# [8] = molecular target: G protein-coupled receptor GPR35 (Rattus norvegicus) (UniProt Q33BM1); assay: Agonist activity at rat GPR35 expressed in CHO cells assessed as induction of beta-arrestin recruitment at 10 uM after 90 mins by beta-galactosidase reporter gene assay; format: cell-based; how it was run: as §1
# T1 sequence (Q9Y2T6 whole entry): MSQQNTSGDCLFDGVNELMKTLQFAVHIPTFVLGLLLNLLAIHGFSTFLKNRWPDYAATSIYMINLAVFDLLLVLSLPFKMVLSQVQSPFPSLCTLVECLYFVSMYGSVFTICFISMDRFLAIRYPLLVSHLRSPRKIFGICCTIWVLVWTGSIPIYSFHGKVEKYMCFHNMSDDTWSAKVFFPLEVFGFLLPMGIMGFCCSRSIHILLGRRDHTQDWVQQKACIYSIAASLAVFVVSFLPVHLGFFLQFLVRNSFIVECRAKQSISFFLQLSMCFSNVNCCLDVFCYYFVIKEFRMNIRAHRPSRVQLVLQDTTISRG
# T2 sequence (Q9HC97 whole entry, the tested form may be a part): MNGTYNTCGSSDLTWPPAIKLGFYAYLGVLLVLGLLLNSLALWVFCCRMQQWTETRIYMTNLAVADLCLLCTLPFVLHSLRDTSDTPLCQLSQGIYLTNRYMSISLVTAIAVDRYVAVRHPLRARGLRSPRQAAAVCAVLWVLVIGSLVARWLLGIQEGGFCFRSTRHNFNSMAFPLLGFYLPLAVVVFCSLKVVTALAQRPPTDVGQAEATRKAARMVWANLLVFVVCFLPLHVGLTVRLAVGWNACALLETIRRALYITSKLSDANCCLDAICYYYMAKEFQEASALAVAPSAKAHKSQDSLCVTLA
# G protein-coupled receptor GPR35 (Rattus norvegicus), sequence (Q33BM1 as listed by the source): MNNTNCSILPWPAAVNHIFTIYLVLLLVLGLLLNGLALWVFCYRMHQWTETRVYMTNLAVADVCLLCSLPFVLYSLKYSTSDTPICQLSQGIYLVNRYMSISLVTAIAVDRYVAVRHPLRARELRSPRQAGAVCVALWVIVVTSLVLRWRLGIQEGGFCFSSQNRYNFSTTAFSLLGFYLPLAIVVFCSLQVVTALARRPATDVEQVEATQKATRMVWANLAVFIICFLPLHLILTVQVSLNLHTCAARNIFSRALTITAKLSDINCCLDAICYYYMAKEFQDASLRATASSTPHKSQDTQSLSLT
# G protein-coupled receptor GPR35, sequence (Q33BM1 whole entry): as the sequence (Q33BM1 as listed by the source) above
# G-protein coupled receptor 35 (Mus musculus), sequence (Q9ES90 whole entry): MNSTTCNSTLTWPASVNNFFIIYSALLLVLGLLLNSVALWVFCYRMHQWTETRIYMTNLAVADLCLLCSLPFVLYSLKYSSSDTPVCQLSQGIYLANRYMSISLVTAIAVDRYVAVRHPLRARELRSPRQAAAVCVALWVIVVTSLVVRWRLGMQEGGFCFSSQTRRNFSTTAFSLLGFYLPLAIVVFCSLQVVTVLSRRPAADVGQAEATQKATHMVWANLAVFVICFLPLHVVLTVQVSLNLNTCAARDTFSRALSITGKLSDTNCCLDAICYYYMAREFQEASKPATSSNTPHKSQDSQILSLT
EC50 [1],Activity [2],Activity [3],Emax [4],inhibition [5],EC50 [6],Emax [7],Activity [8],Compound
1.36 µM,-1%,36%,74%,39%,0.634 µM,99%,–,CCOc1ccc(C(=O)Nc2cc(Br)cc3c(=O)cc(C(=O)O)oc23)cc1
2.75 µM,23%,40%,75%,21%,0.303 µM,110%,–,O=C(Nc1cc(Br)cc2c(=O)cc(C(=O)O)oc12)c1ccccc1
–,3%,13%,–,24%,4.91 µM,107%,39%,O=C(Nc1cccc2c(=O)cc(C(=O)O)oc12)c1ccccc1
2.75 µM,10%,18%,71%,25%,5.44 µM,70%,–,Cc1cccc(C(=O)Nc2cccc3c(=O)cc(C(=O)O)oc23)c1
3.14 µM,8%,18%,115%,14%,1.71 µM,130%,–,O=C(Nc1cc(Cl)cc2c(=O)cc(C(=O)O)oc12)c1ccc([N+](=O)[O-])cc1
2.26 µM,0%,41%,99%,38%,0.399 µM,108%,–,N#Cc1ccc(C(=O)Nc2cc(Br)cc3c(=O)cc(C(=O)O)oc23)cc1
–,6%,43%,–,16%,1.38 µM,104%,43%,Cc1ccc(C(=O)Nc2cccc3c(=O)cc(C(=O)O)oc23)cc1
2.1 µM,4%,31%,92%,40%,1.22 µM,102%,–,Cc1cccc(C(=O)Nc2cc(Cl)cc3c(=O)cc(C(=O)O)oc23)c1
2.84 µM,20%,31%,65%,23%,0.43 µM,115%,–,O=C(Nc1cc(Cl)cc2c(=O)cc(C(=O)O)oc12)c1ccccc1
–,12%,26%,–,20%,6.97 µM,112%,32%,O=C(Nc1cccc2c(=O)cc(C(=O)O)oc12)c1cccc([N+](=O)[O-])c1

# Continued, compound first:
Compound,EC50 [1],Activity [2],Activity [3],Emax [4],inhibition [5],EC50 [6],Emax [7],Activity [8]
O=C(Cc1ccccc1)Nc1cccc2c(=O)cc(C(=O)O)oc12,–,-11%,19%,–,26%,8.96 µM,107%,47%
O=C(Nc1cccc2c(=O)cc(C(=O)O)oc12)c1ccc(C(F)(F)F)cc1,–,1%,23%,–,5%,15.5 µM,81%,38%
COC(=O)CC(=O)Nc1cccc2c(=O)cc(C(=O)O)oc12,6.65 µM,-4%,15%,89%,31%,20.2 µM,87%,–
CCOC(=O)c1cc(=O)c2cc(F)cc(NC(=O)c3ccc(OC)cc3)c2o1,–,-1%,7%,–,26%,0.112 µM,80%,1%
CC(=O)Nc1cccc2c(=O)cc(C(=O)O)oc12,–,1%,3%,–,–,24.1 µM,91%,31%
O=C(O)c1cc(=O)c2cccc([N+](=O)[O-])c2o1,–,-6%,4%,–,32%,46.3 µM,101%,38%
O=C(O)c1cc(=O)c2cccc(NC(=O)C3CCCCC3)c2o1,1.2 µM,17%,38%,79%,16%,4.2 µM,118%,–
